From ChEMBL document CHEMBL3734668, “Evaluation of small molecule SecA inhibitors against methicillin-resistant Staphylococcus aureus” (Bioorg Med Chem, 2015)
Values after ≈ are worked out from the molar mass of the structure shown. Active and inactive are the calls of the source. No cut-off for these calls is given here.

Key:
[1] = tested on: Staphylococcus aureus; experiment: Bacteriostatic activity against Staphylococcus aureus K2361 overexpressing NorA; type: functional
Summary of the method: (§1)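 Broth microdilution MIC per CLSI guidance in LB, 37 °C, shaking 250 rpm, 24 hr; run in triplicate in three separate experiments. MIC taken as lowest inhibitor concentration with no growth. Compounds from DMSO stocks; untreated controls carry equal DMSO.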

[2] = tested on: Staphylococcus aureus; experiment: Potency index, ratio of MIC for norfloxacin to MIC for test compound against Methicillin resistant Staphylococcus aureus; type: functional
[3] = tested on: Staphylococcus aureus; experiment: Potency index, ratio of MIC for kanamycin to MIC for test compound against Methicillin resistant Staphylococcus aureus; type: functional
[4] = molecular target: T1, Protein translocase subunit SecA 1 (Staphylococcus aureus (strain NCTC 8325)) (UniProt O06446); experiment: Inhibition of Staphylococcus aureus SecA1 assessed as reduction in secretion of TSST-1 at 10 uM by Western blot analysis
T1 sequence (whole entry): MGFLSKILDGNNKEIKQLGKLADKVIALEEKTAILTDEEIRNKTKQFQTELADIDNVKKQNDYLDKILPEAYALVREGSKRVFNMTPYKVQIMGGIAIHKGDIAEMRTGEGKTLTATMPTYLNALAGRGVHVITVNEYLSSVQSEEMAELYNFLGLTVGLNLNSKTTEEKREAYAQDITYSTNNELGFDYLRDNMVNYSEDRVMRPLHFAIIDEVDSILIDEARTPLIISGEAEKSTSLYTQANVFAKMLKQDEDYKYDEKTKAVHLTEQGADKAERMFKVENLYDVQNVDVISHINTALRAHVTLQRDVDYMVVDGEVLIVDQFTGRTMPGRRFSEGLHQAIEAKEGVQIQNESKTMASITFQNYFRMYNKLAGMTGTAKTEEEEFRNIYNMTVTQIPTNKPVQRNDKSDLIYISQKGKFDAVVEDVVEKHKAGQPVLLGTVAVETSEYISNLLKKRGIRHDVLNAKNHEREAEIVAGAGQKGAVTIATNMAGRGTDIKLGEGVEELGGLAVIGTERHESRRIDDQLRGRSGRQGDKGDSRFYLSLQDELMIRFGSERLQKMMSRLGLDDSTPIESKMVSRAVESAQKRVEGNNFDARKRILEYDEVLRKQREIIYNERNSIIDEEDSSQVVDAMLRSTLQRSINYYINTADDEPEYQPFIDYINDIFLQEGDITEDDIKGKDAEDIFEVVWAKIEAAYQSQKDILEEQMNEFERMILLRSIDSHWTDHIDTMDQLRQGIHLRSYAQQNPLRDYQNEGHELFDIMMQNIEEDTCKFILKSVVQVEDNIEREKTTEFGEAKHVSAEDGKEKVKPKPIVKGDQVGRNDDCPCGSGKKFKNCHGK
Summary of the method: (§2)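 S. aureus Mu50 grown in LB at 37 °C; inhibitor added at mid-log phase and cultures sampled at several time points. Supernatants separated by centrifugation, filtered 0.45 μm, and probed by Western blot with antibodies to α-hemolysin, TSST-1 or enterotoxin B.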

[5] = molecular target: T1, Protein translocase subunit SecA 1 (Staphylococcus aureus (strain NCTC 8325)); experiment: Inhibition of Staphylococcus aureus SecA1 assessed as reduction in secretion of enterotoxin B at 10 uM by Western blot analysis; summary of the method: as §2
[6] = tested on: Staphylococcus aureus; experiment: Bactericidal activity against Methicillin sensitive Staphylococcus aureus ATCC 6538 assessed as CFU reduction for 1 hr; type: functional, organism-based
Summary of the method: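 Log-phase LB cultures (OD600 ≈ 0.5) mixed with a range of inhibitor concentrations, shaken at 1,000 rpm, 37 °C, 1 hr, under normal room light. Cultures serially diluted in LB, plated on LB agar, incubated overnight at 37 °C. CFU counted; bactericidal effect taken as CFU reduction versus untreated control.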

[7] = tested on: Staphylococcus aureus; experiment: Bacteriostatic activity against Staphylococcus aureus ATCC 6538 after 24 hrs; type: functional; details: ATCC 6538, 24 h
[8] = tested on: Staphylococcus aureus; experiment: Reduction in extracellular protein in Staphylococcus aureus Mu50 supernatant at 10 uM measured within 15 hrs; type: functional, organism-based
Summary of the method: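 Mu50 grown in LB at 37 °C; inhibitor added at mid-log phase (OD600 ≈ 2.6). Culture sampled at various times, supernatant separated by centrifugation and passed through 0.45 μm filter. Secreted α-hemolysin, TSST-1 and enterotoxin B detected by Western blot with specific antibodies.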

[9] = tested on: Staphylococcus aureus; experiment: Bacteriostatic activity against Staphylococcus aureus N315 after 24 hrs; type: functional; details: N315, 24 h; summary of the method: as §1
[10] = tested on: Staphylococcus aureus; experiment: Bacteriostatic activity against NorA deficient Staphylococcus aureus K1758; type: functional; summary of the method: as §1
[11] = molecular target: T2, Protein translocase subunit SecA 1 (Staphylococcus aureus (strain NCTC 8325), UniProt O06446); experiment: Inhibition of Staphylococcus aureus ATCC 35556 SecA1 liposomal ion channel activity in Xenopus laevis oocytes incubated for 3 hrs measured by recording ion current for 1 min; type: cell-based
T2 sequence (O06446 whole entry): T1 sequence (whole entry)
Summary of the method: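 Xenopus laevis oocytes injected at animal pole with 50 nl containing 120 ng liposomes, 120 ng SaSecA1, 14 ng proOmpA, 2 mM ATP, 1 mM Mg(OAc)2 plus varying inhibitor. Incubated 3 hr at 23 °C, then ion current recorded continuously 1 min.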

[12] = molecular target: T3, Protein translocase subunit SecA 2 (Staphylococcus aureus (strain NCTC 8325), UniProt Q2FUW6); experiment: Inhibition of Staphylococcus aureus ATCC 35556 SecA2 expressed in Escherichia coli BL21-gammaDE3 assessed as reduction in intrinsic ATPase activity incubated for 3 hrs measured by malachite green colorimetric method
T3 sequence (Q2FUW6 whole entry): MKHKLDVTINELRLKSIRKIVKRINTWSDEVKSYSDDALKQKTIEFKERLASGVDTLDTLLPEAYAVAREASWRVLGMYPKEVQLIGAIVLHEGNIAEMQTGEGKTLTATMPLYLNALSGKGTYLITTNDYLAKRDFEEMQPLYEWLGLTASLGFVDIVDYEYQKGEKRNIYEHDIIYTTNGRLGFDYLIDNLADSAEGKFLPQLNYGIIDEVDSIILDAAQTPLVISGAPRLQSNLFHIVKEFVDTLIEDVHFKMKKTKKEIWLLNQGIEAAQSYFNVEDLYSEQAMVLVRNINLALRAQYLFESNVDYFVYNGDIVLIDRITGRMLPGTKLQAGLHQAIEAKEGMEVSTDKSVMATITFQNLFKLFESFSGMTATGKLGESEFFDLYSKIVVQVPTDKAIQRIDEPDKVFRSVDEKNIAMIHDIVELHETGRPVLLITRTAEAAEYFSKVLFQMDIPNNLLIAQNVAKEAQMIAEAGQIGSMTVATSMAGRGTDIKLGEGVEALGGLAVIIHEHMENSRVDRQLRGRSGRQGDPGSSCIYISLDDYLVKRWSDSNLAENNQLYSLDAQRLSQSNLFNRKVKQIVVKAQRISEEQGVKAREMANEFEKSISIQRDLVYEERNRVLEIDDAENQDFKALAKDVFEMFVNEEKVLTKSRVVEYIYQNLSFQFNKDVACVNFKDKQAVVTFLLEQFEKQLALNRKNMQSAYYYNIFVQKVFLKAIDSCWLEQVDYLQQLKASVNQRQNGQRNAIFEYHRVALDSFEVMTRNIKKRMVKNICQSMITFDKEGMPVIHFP

## CCCCCCC1c2ccc(O)cc2Oc2cc(O)ccc21
[1]
  MIC: 4 µg/mL (≈ 13.4 µM)
[2]
  Ratio: 7
[3]
  Ratio: 250
[4]
  inhibition: Active
[5]
  inhibition: Active
[6]
  Activity: Dose-dependent effect
[7]
  MIC: 4 µg/mL (≈ 13.4 µM)
[8]
  Activity: Active
[9]
  MIC: 4 µg/mL (≈ 13.4 µM)
[10]
  MIC: 4 µg/mL (≈ 13.4 µM)
[11]
  IC50: 1 µM
[12]
  IC50: 15 µM
